Data published in publication PMC8828683 (Stem Cell Reports, 2022).

Tests used:
TERA-2 ECC = assay: Live cells / PCD by FACS of nonpermeabilized cells stained with annexin-V and PI; type: cell-based, human; details: read-out: IC50 Live Cells, 4 days
How it was run: (§1)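 Cells were seeded so that vehicle wells stayed subconfluent, then treated with a range of test compound concentrations for 4 days. Without permeabilization, they were stained with annexin-V-FITC and propidium iodide and analysed by flow cytometry. Double-negative cells (Q3) were scored as live and Q1+Q2 as programmed death. Vehicle was set to 100% viable and 0% dead. Results are the mean of three independent assays with SEM; group averages and ratios are derived from the IC50s.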

differentiated cells [1] = assay: Inhibition of cell proliferation; type: cell-based; details: read-out: IC50 inhibition of proliferation; insensitive differentiated cells
WA01/H1 ESC = assay: Live cells / PCD by FACS of nonpermeabilized cells stained with annexin-V and PI; type: cell-based, human; details: read-out: IC50 Live Cells
How it was run: as §1

[2] = tested on: HFF-1 normal skin fibroblast; assay: Cellular ATP level; type: cell-based, human; details: read-out: IC50 ATP
How it was run: (§2)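 Cellular ATP was measured with a CellTiter-Glo luminescence viability assay after exposure to a concentration range of test compound. IC50 is the average of three independent assays. Mean IC50s across differentiated or human pluripotent lines, and their ratio, are derived from the per-line values.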

differentiated cells [3] = assay: ATP loss, summary over differentiated cell lines; type: cell-based; details: read-out: IC50 ATP loss, on average
How it was run: as §2

differentiated cells [4] = assay: PCD / live cell loss; type: cell-based; details: read-out: IC50 initiation of PCD, on average; average over differentiated cells
How it was run: as §1

H108 fibroblasts = assay: Immunoblotting of total cell extracts; type: cell-based, human
How it was run: (§3)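 Cells were cultured with 2.5 μM test compound for up to 96 h, and attached plus unattached cells were pooled. Whole-cell RIPA lysates were run on 4–12% Bis-Tris gels, transferred to nitrocellulose and blocked in 5% milk/TBS. Primary antibodies went on overnight at 4°C, followed by infrared secondary antibodies and imager quantitation. Each blot carried untreated U2OS as a shared standard, with Ponceau-S histones for normalization and lighter exposures for quantitation. Adriamycin for 24 h (NTERA-2 1 μM, H108 2 μM) served as a DNA-break control.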

[5] = tested on: Mouse Gmnn(fl/fl);ER-Cre/+ ESCs; assay: Cellular DNA content by FACS of permeabilized cells stained with PI; type: cell-based
How it was run: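 Mouse Gmnn(fl/fl);ER-Cre/+ embryonic stem cells were grown with 3 μM test compound (from a 20 mM DMSO stock) or DMSO vehicle for the indicated times. Attached and unattached cells were pooled, permeabilized and stained with propidium iodide. DNA content was measured by flow cytometry, scoring the fraction of cells with <2N DNA.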

NTERA-2 ECC [6] = assay: Cells with <2N DNA by FACS of permeabilized cells stained with PI; type: cell-based, human
How it was run: (§4)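 Cells were exposed to a range of test compound concentrations alongside vehicle (DMSO) controls. They were then permeabilized, stained with propidium iodide, and DNA content was read by flow cytometry. IC50 is the concentration at which 50% of cells hold <2N DNA, from 3 independent repetitions with SEM. Line averages and differentiated/pluripotent ratios are derived from these IC50s. NTERA-2 was also run as a time course at 5 μM, normalized to vehicle at each time point.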

[7] = tested on: GCT27D.C1 teratocarcinoma xenografts; assay: Teratocarcinoma xenograft, daily intraperitoneal injections; type: in vivo, mice
How it was run: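 Six-week-old female […] BALB/c nude mice were injected subcutaneously in the lower right flank with 200 μL of 50% Matrigel holding 2 million NTERA-2 or 5 million GCT27D.C1 cells (eight mice per model). Once tumors were palpable, mice received 40 mg/kg test compound i.p. daily (DMSO solution diluted in sunflower oil to 200 μL) or vehicle. Tumor volume was calculated as length × width² × 0.5 from calipers, TGI was calculated, and body weight was tracked. Tumors were harvested 15 days later.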

[8] = Maximum solubility in DMSO; type: physicochemical
[9] = tested on: SCUi24-diff (spontaneously differentiated SCUi24 iPSCs); assay: Cells with <2N DNA by FACS of permeabilized cells stained with PI; type: cell-based, human; details: read-out: IC50 DNA (50% of cells with <2N DNA)
How it was run: as §4

Toxicity studies in mice = type: in vivo, mouse; details: doses from 20 to 100 mg/kg body weight
[10] = tested on: HFF-1 normal skin fibroblast; assay: Cells with <2N DNA by FACS of permeabilized cells stained with PI; type: cell-based, human; details: read-out: IC50 DNA (50% of cells with <2N DNA); HFF-1
How it was run: as §4

VeroE6 cells = assay: Inhibition of cell proliferation; type: cell-based, monkey; details: read-out: IC50 inhibition of proliferation
NTERA-2 ECC [11] = assay: Live cells / PCD by FACS of nonpermeabilized cells stained with annexin-V and PI; type: cell-based, human; details: read-out: IC50 Live Cells; NTERA-2 ECC, 4 days
How it was run: as §1

[12] = tested on: HBEC normal lung epithelial; assay: as above; type: cell-based, human; details: read-out: IC50 Live Cells
How it was run: as §1

[13] = tested on: HBEC normal lung epithelial; assay: Cells with <2N DNA by FACS of permeabilized cells stained with PI; type: cell-based, human; details: read-out: IC50 DNA (50% of cells with <2N DNA)
How it was run: as §4

[14] = tested on: VeroE6 normal kidney epithelial; assay: Cellular ATP level; type: cell-based, monkey; details: read-out: IC50 ATP
How it was run: as §2

[15] = tested on: human pluripotent cells (ESCs, iPSCs, ECCs); assay: ATP loss, summary over pluripotent cell lines; type: cell-based
How it was run: as §2

WA09/H9 ESC = assay: Live cells / PCD by FACS of nonpermeabilized cells stained with annexin-V and PI; type: cell-based, human; details: read-out: IC50 Live Cells
How it was run: as §1

differentiated cells [16] = assay: DNA loss; type: cell-based; details: read-out: IC50 DNA loss, on average; average over differentiated cells
How it was run: as §4

[17] = tested on: H108 normal skin fibroblast; assay: Live cells / PCD by FACS of nonpermeabilized cells stained with annexin-V and PI; type: cell-based, human; details: read-out: IC50 Live Cells; H108, 4 days
How it was run: as §1

SCUi24 iPSC = assay: Cellular ATP level; type: cell-based, human; details: read-out: IC50 ATP
How it was run: as §2

NTERA-2 ECCs = assay: Immunoblotting of total cell extracts; type: cell-based, human
How it was run: as §3

[18] = H108, 2.5 μM WX8, normalized to histones
[19] = H108 fibroblasts, 2.5 μM WX8 or 2 μM Adriamycin 24 h
[20] = NTERA-2, 2.5 μM WX8, normalized to histones

SMILES: C(=N\Nc1nc(Nc2ccccc2)nc(N2CCOCC2)n1)/c1c[nH]c2ccccc12 [WX8]
- IC50 (TERA-2 ECC): 5 µM
- IC50 (differentiated cells [1]): > 100 µM
- IC50 (WA01/H1 ESC): 1.9 µM
- IC50 [2]: 28 µM
- IC50 (differentiated cells [3]): 15.8 µM
- IC50 (differentiated cells [4]): 81.3 µM
- Accumulation of p62 protein (H108 fibroblasts; [18]): 13 fold
- Accumulation of total LC3 protein (H108 fibroblasts; [18]): 10 fold
- CASP3 cleavage (H108 fibroblasts; [19]): Neither WX8 nor Adriamycin induced cleavage
- PARP cleavage (H108 fibroblasts; [19]): Neither WX8 nor Adriamycin induced cleavage
- Cells with <2N DNA ([5]; 3 μM WX8, 72 hr): > 90%
- Cells with <2N DNA ([5]; 3 μM WX8, within 32 h): 50%
- Cells with <2N DNA (NTERA-2 ECC [6]; NTERA-2, 5 μM WX8, 96h (4 days)): > 80%
- IC50 (NTERA-2 ECC [6]; read-out: IC50 DNA (50% of cells with <2N DNA), NTERA-2 ECC): 3.5 µM
- Tumor growth inhibition (TGI) ([7]; GCT27D.C1 tumors, 40 mg WX8/kg daily i.p.): 78%
- OCT4-, SOX2- and Ki67-stained cells in tumor slices ([7]; GCT27D.C1 tumors, 40 mg WX8/kg daily i.p., immunohistochemistry): selectively eliminated cells expressing OCT4 or SOX2 protein with no detectable effect on proliferating cells
- Mouse body weights ([7]; GCT27D.C1 xenograft mice, 40 mg WX8/kg daily i.p.): maintained
- Effect on teratocarcinoma xenografts ([7]; GCT27D.C1 xenografts, intraperitoneal injections of WX8): Eliminated stem cells and inhibited tumor growth
- Maximum solubility [8]: about 30 mg WX8/350μL DMSO
- IC50 [9]: > 10 µM
- Maximum dose at which no indication of mouse impairment was observed (Toxicity studies in mice): 40 mg/kg
- IC50 [10]: 50 µM
- IC50 (VeroE6 cells): 0.45 µM
- IC50 (NTERA-2 ECC [11]): 1.3 µM
- IC50 [12]: 140 µM
- IC50 [13]: 20 µM
- IC50 [14]: 14 µM
- Difference in ATP loss, differentiated vs pluripotent cells ([15]; ratio of average IC50): 13 fold
- IC50 ([15]; read-out: IC50 ATP loss, on average, average over human pluripotent cells): 1.2 µM
- IC50 (WA09/H9 ESC): 2.5 µM
- IC50 (differentiated cells [16]): 67.5 µM
- IC50 [17]: 50 µM
- IC50 (SCUi24 iPSC): 0.4 µM
- CASP3 cleavage (NTERA-2 ECCs; NTERA-2, 2.5 μM WX8): < 2%
- PARP cleavage (NTERA-2 ECCs; NTERA-2, 2.5 μM WX8): 41%
- Accumulation of p62 protein (NTERA-2 ECCs; [20]): 9 fold
- Accumulation of total LC3 protein (NTERA-2 ECCs; [20]): 4 fold
- CASP12 cleavage (NTERA-2 ECCs; NTERA-2, WX8): < 2%
- Cleaved CASP7 (NTERA-2 ECCs; NTERA-2, WX8): not detected
